From ChEMBL document CHEMBL4312003, “Optimization of biaryloxazolidinone as promising antibacterial agents against antibiotic-susceptible and antibiotic-resistant gram-positive bacteria” (Eur J Med Chem, 2020)
≈ marks a conversion by molar mass, not a printed value.

How the values were obtained:
Staphylococcus aureus [1] = experiment: Antibacterial activity against methicillin-sensitive Staphylococcus aureus assessed as complete reduction in bacterial cell growth by CLSI protocol based broth liquid microdilution method; type: functional
How it was run: (§1)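 Broth liquid microdilution per CLSI guidelines; isolates identified on an automated MicroScan system before testing. MIC taken as lowest concentration giving total inhibition of bacterial growth, reported in μg/mL. S. aureus ATCC29213 run as the control strain.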

Staphylococcus aureus [2] = experiment: Antibacterial activity against Staphylococcus aureus ATCC 29213 assessed as complete reduction in bacterial cell growth by CLSI protocol based broth liquid microdilution method; type: functional; how it was run: as §1
Enterococcus faecalis [3] = experiment: Antibacterial activity against linezolid-resistant Enterococcus faecalis assessed as complete reduction in bacterial cell growth by CLSI protocol based broth liquid microdilution method; type: functional; how it was run: as §1
Staphylococcus aureus [4] = experiment: Antibacterial activity against methicillin-resistant Staphylococcus aureus assessed as complete reduction in bacterial cell growth by CLSI protocol based broth liquid microdilution method; type: functional; how it was run: as §1
Enterococcus faecium [5] = experiment: Antibacterial activity against vancomycin-resistant Enterococcus faecium assessed as complete reduction in bacterial cell growth by CLSI protocol based broth liquid microdilution method; type: functional; how it was run: as §1
[6] = Stability in simulated gastric acid assessed as compound remaining at pH 1.2 incubated for 2 hrs; type: ADME; settings: read-out: Stability
[7] = Stability in simulated gastric acid assessed as compound remaining at pH 1.2 incubated for 0.5 hrs; type: ADME; settings: read-out: Stability
HepG2 = experiment: Cytotoxicity against human HepG2 cells assessed as reduction in cell viability incubated for 48 hrs by MTT assay; type: cell-based; settings: HepG2, 48 h
How it was run: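 HepG2 cells were grown in RPMI1640 with 10% FBS and plated at about 4×10^4 cells/well in MEM. After 24 h at 37 °C in 5% CO2, compounds were added at the indicated final concentrations for 48 h. MTT was added (0.5 mg/mL final) for 4 h at 37 °C and the formazan dissolved in DMSO. Absorbance was read at 492 nm (630 nm reference). Each compound was tested three times; IC50 given as mean ± SD.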

Enterococcus faecalis [8] = experiment: Antibacterial activity against clinical isolates of linezolid-resistant Enterococcus faecalis assessed as complete reduction in bacterial cell growth by CLSI protocol based broth liquid microdilution method; type: functional; how it was run: as §1
Staphylococcus aureus [9] = experiment: Antibacterial activity against clinical isolates of methicillin-sensitive Staphylococcus aureus assessed as reduction in bacterial cell growth by CLSI protocol based broth microdilution method; type: functional; how it was run: as §1
[10] = Stability in simulated gastric acid assessed as compound remaining at pH 1.2 incubated for 1.5 hrs; type: ADME; settings: read-out: Stability
Enterococcus faecium [11] = experiment: Antibacterial activity against clinical isolates of vancomycin-resistant Enterococcus faecium assessed as complete reduction in bacterial cell growth by CLSI protocol based broth liquid microdilution method; type: functional; how it was run: as §1
[12] = Stability in simulated gastric acid assessed as compound remaining at pH 1.2 incubated for 1 hr; type: ADME; settings: read-out: Stability

Row | SMILES | MIC (Staphylococcus aureus [1]) [µg/mL] | MIC (Staphylococcus aureus [2]) [µg/mL] | MIC (Enterococcus faecalis [3]) [µg/mL] | MIC (Staphylococcus aureus [4]) [µg/mL] | MIC (Enterococcus faecium [5]) [µg/mL] | remaining at 2 h [6] [%] | remaining at 0.5 h [7] [%] | IC50 (HepG2) [µM] | MIC (Enterococcus faecalis [8]) [µg/mL] | MIC (Staphylococcus aureus [9]) [µg/mL] | remaining at 1.5 h [10] [%] | MIC (Enterococcus faecium [11]) [µg/mL] | remaining at 1 h [12] [%]
1 | CC(=O)NC[C@H]1CN(c2ccc(-c3ccc(/C=N/N4CC[S+]([O-])CC4)cn3)c(F)c2)C(=O)O1 | 2 (≈ 4.22 µM) | 2 (≈ 4.22 µM) | 2 (≈ 4.22 µM) | 1 (≈ 2.11 µM) | 2 (≈ 4.22 µM) |  |  |  |  |  |  |  | 
2 | CC(=O)NC[C@H]1CN(c2ccc(-c3ccc(/C=N/N4CCNCC4)c(O)c3)c(F)c2)C(=O)O1 | 0.25 (≈ 0.549 µM) | 0.5 (≈ 1.1 µM) | 0.25 (≈ 0.549 µM) | 0.25 (≈ 0.549 µM) | 0.25 (≈ 0.549 µM) |  |  |  |  |  |  |  | 
3 | COc1cc(-c2ccc(N3C[C@H](CNC(C)=O)OC3=O)cc2F)ccc1/C=N/N1CCSCC1 | 1 (≈ 2.06 µM) | 2 (≈ 4.11 µM) | 1 (≈ 2.06 µM) | 1 (≈ 2.06 µM) | 1 (≈ 2.06 µM) |  |  |  |  |  |  |  | 
4 | CC(=O)NC[C@H]1CN(c2ccc(-c3ccc(/C=N/N4CCN(C)CC4)c(O)c3)c(F)c2)C(=O)O1 | 0.12 (≈ 0.256 µM) | 0.125 (≈ 0.266 µM) | 0.25 (≈ 0.532 µM) | 0.125 (≈ 0.266 µM) | 0.25 (≈ 0.532 µM) | 5.3 | 69.8 | > 25 | 1 (≈ 2.13 µM) | 0.5 to 1 (≈ 1.06 to 2.13 µM) | 12.2 | 1 (≈ 2.13 µM) | 35
5 | CC(=O)NC[C@H]1CN(c2ccc(-c3ccc(/C=N/N4CCN(C)CC4)c(C)c3)c(F)c2)C(=O)O1 | 0.5 (≈ 1.07 µM) | 0.5 (≈ 1.07 µM) | 0.5 (≈ 1.07 µM) | 0.5 (≈ 1.07 µM) | 0.5 (≈ 1.07 µM) |  |  |  |  |  |  |  | 
6 | CC(=O)NC[C@H]1CN(c2ccc(-c3ccc(/C=N/N4CCSCC4)c(C(F)(F)F)c3)c(F)c2)C(=O)O1 | 2 (≈ 3.81 µM) | 2 (≈ 3.81 µM) | 2 (≈ 3.81 µM) | 2 (≈ 3.81 µM) | 2 (≈ 3.81 µM) |  |  |  |  |  |  |  | 
7 | COc1cc(-c2ccc(N3C[C@H](CNC(C)=O)OC3=O)cc2F)ccc1/C=N/N1CCOCC1 | 2 (≈ 4.25 µM) | 2 (≈ 4.25 µM) | 2 (≈ 4.25 µM) | 2 (≈ 4.25 µM) | 2 (≈ 4.25 µM) |  |  |  |  |  |  |  | 
8 | CC(=O)NC[C@H]1CN(c2ccc(-c3ccc(/C=N/N4CCCCC4)c(F)c3)c(F)c2)C(=O)O1 | 0.25 (≈ 0.548 µM) | 0.25 (≈ 0.548 µM) | 0.5 (≈ 1.1 µM) | 0.25 (≈ 0.548 µM) | 0.5 (≈ 1.1 µM) |  |  |  |  |  |  |  | 
9 | CC(=O)NC[C@H]1CN(c2ccc(-c3ccc(/C=N/N4CCSCC4)c(F)c3)c(F)c2)C(=O)O1 | 0.25 (≈ 0.527 µM) | 0.25 (≈ 0.527 µM) | 1 (≈ 2.11 µM) | 0.25 (≈ 0.527 µM) | 1 (≈ 2.11 µM) |  |  |  |  |  |  |  | 
10 | CC(=O)NC[C@H]1CN(c2ccc(-c3ccc(/C=N/N4CCNCC4)nc3)c(F)c2)C(=O)O1 | 1 (≈ 2.27 µM) | 0.5 (≈ 1.14 µM) | 0.5 (≈ 1.14 µM) | 0.5 (≈ 1.14 µM) | 0.5 (≈ 1.14 µM) |  |  |  |  |  |  |  | 
11 | CC(=O)NC[C@H]1CN(c2ccc(-c3ccc(/C=N/N4CCSCC4)cn3)c(F)c2)C(=O)O1 | 2 (≈ 4.37 µM) | 1 (≈ 2.19 µM) | 2 (≈ 4.37 µM) | 0.5 (≈ 1.09 µM) | 2 (≈ 4.37 µM) |  |  |  |  |  |  |  | 
12 | CC(=O)NC[C@H]1CN(c2ccc(-c3ccc(/C=N/N4CCS(=O)(=O)CC4)cn3)c(F)c2)C(=O)O1 | 1 (≈ 2.04 µM) | 2 (≈ 4.09 µM) | 1 (≈ 2.04 µM) | 1 (≈ 2.04 µM) | 1 (≈ 2.04 µM) |  |  |  |  |  |  |  | 
13 | CCC(=O)N1CCN(/N=C/c2ccc(-c3ccc(N4C[C@H](CNC(C)=O)OC4=O)cc3F)cc2O)CC1 | 0.25 (≈ 0.489 µM) | 0.25 (≈ 0.489 µM) | 0.25 (≈ 0.489 µM) | 0.25 (≈ 0.489 µM) | 0.25 (≈ 0.489 µM) |  |  |  | 1 to 2 (≈ 1.95 to 3.91 µM) | 1 to 2 (≈ 1.95 to 3.91 µM) |  | 1 to 2 (≈ 1.95 to 3.91 µM) | 
14 | CC(=O)NC[C@H]1CN(c2ccc(-c3ccc(/C=N/N4CCN(C)CC4)c(F)c3)c(F)c2)C(=O)O1 | 1 (≈ 2.12 µM) | 1 (≈ 2.12 µM) | 1 (≈ 2.12 µM) | 1 (≈ 2.12 µM) | 1 (≈ 2.12 µM) |  |  |  |  |  |  |  | 
